Reference: ChEMBL document CHEMBL1131624, “Inhibitors of acyl-CoA:cholesterol O-acyltransferase. 2. Identification and structure-activity relationships of a novel series of N-alkyl-N-(heteroaryl-substituted benzyl)-N'-arylureas” (J Med Chem, 1998)
The source made the active and inactive calls. The calls are words filed in the database; no cut-off is given here.

Assays:
O-acyltransferase = O-acyltransferase (Oryctolagus cuniculus, UniProt G1SFD9); experiment: In vitro inhibitory activity against Acyl coenzyme A:cholesterol acyltransferase (ACAT) in rabbit intestinal microsomes; parameters: species or system Intestine
Chain of O-acyltransferase (G1SFD9 1-524): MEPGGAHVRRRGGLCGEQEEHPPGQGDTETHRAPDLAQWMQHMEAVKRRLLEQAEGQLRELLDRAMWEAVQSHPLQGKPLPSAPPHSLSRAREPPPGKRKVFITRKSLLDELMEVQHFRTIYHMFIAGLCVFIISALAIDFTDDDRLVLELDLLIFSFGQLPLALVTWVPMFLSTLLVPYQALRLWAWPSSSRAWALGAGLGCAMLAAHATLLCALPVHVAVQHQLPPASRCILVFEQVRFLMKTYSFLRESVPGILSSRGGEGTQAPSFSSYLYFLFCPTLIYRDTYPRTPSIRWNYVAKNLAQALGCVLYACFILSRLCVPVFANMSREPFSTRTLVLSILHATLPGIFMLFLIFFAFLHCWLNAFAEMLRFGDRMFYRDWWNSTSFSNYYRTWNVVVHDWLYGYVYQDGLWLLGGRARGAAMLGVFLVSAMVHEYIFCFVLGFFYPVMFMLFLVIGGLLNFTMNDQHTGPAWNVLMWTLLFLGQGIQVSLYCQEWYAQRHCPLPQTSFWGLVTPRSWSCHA
Procedure, shortened: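 Enzyme source was mucosal microsomes from small intestine of cholesterol-fed rabbits, incubated with [1-¹⁴C]oleoyl-CoA (Heider method, minor modifications).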

[1] = biological target: T1, Sterol O-acyltransferase, Soat (Rattus norvegicus) (UniProt Q7TQM4+O70536); experiment: Effective dose to reduce plasma total cholesterol level by 50% of the control value in cholesterol fed rats; format: functional
Procedure, shortened: (§1)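 Cholesterol-fed rats given compound orally as a dietary admixture in a cholesterol-enriched diet. Plasma total cholesterol compared with control and reported as percent reduction at the dose, or as ED50, the dose reducing plasma total cholesterol by 50% of the control value.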

[2] = biological target: T1, Sterol O-acyltransferase, Soat (Rattus norvegicus); experiment: Percentage reduction in total cholesterol level at >1 mg/kg; format: functional, organism-based; procedure, shortened: as §1
Rattus norvegicus [3] = experiment: Compound was evaluated for percent reduction in total cholesterol level at >1 mg/kg; Inactive; format: functional, organism-based; procedure, shortened: as §1
[4] = biological target: T1, Sterol O-acyltransferase, Soat (Rattus norvegicus); experiment: Percentage reduction in total cholesterol level at <1 mg/kg; format: functional, organism-based; procedure, shortened: as §1
Rattus norvegicus [5] = experiment: Compound was evaluated for percent reduction in total cholesterol level at >0.1 mg/kg; format: functional; procedure, shortened: as §1
Rattus norvegicus [6] = organism: Rattus norvegicus; experiment: Effective dose to reduce plasma total cholesterol level by 50% of the control value in cholesterol fed rats; Inactive; format: functional, organism-based; procedure, shortened: as §1
Rattus norvegicus [7] = experiment: Compound was evaluated for percent reduction in total cholesterol level at <0.32 mg/kg; format: functional; procedure, shortened: as §1
Mus musculus = organism: Mus musculus; experiment: Compound tested for inhibitory activity of foam cell formation in mouse peritoneal macrophages; format: functional
Procedure, shortened: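 Mouse peritoneal macrophages from nonstimulated mice, lavaged with PBS, plated 2 × 10⁶ cells/mL, adhered 2 h, then 18 h in 10% FBS-DMEM. Incubated 4 h at 37 °C with 0.2 mmol/L [1-¹⁴C]oleate–BSA, 30 µg/mL acetylated human LDL and compound (0.1% DMSO). Lipids extracted, TLC-separated, and cholesteryl [¹⁴C]oleate counted. Cell protein also measured. IC50 in nM.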

Compound	IC50 (O-acyltransferase)	ED50 [1]	other results
O=C(Nc1c(F)cc(F)cc1F)N(Cc1ccc(-n2cccc2)cc1)C1CCCCCC1	27 nM	> 1 mg/kg	Reduction [2]: 21%
Cc1cc(C)c(NC(=O)N(Cc2ccc(-c3n[nH]c(C)n3)cc2)C2CCCCCC2)c(C)c1	120 nM	> 1 mg/kg	Reduction [2]: 17%
Cc1cc(C)c(NC(=O)N(Cc2ccc(-n3cccn3)cc2)C2CCCCCC2)c(C)c1	70 nM	> 1 mg/kg	Reduction (Rattus norvegicus [3]): inactive
Cc1cc(C)c(NC(=O)N(Cc2ccc(-n3ccnn3)cc2)C2CCCCCC2)c(C)c1	42 nM	> 1 mg/kg	Reduction [2]: 19%
Cc1cc(C)c(NC(=O)N(Cc2cccc(-c3cc[nH]n3)c2)C2CCCC2)c(C)c1	22 nM	< 1 mg/kg	Reduction [4]: 76%
Cc1cc(C)c(NC(=O)N(Cc2cccc(-c3c[nH]cn3)c2)C2CCCCCC2)c(C)c1		< 1 mg/kg	Reduction [4]: 84%
CSc1cc(C)nc(SC)c1NC(=O)N(Cc1ccccc1)Cc1cccc(-c2ccnn2C)c1	28 nM	< 1 mg/kg	Reduction [4]: 88%
Cc1cc(C)c(NC(=O)N(Cc2ccc(N3CCN(C)CC3)cc2)C2CCCCCC2)c(C)c1	57 nM	> 1 mg/kg	Reduction [2]: 23%
Cc1cc(C)c(NC(=O)N(Cc2cccc(-c3ccnn3C)c2)C2CCCCCC2)c(C)c1	35 nM	> 1 mg/kg	Reduction [2]: 34%
Cc1cc(C)c(NC(=O)N(Cc2ccc(-c3cn[nH]c3)cc2)C2CCCCCC2)c(C)c1	270 nM	> 1 mg/kg	Reduction [2]: 8%
Cc1cc(C)c(NC(=O)N(Cc2ccc(-c3ccnn3C)cc2)C2CCCCCC2)c(C)c1	24 nM	< 1 mg/kg	Reduction [4]: 64%
Cc1cc(C)c(NC(=O)N(Cc2ccc(-c3cnco3)cc2)C2CCCCCC2)c(C)c1	200 nM	> 1 mg/kg	Reduction [2]: 13%
CSc1cc(C)nc(SC)c1NC(=O)N(Cc1ccccc1)Cc1cccc(-c2cnn(C)c2)c1		> 0.1 mg/kg	Reduction (Rattus norvegicus [5]): 43%
COc1ccccc1CN(Cc1cccc(-c2cc[nH]n2)c1)C(=O)Nc1c(SC)cc(C)nc1SC		> 0.1 mg/kg	ED50 (Rattus norvegicus [6]): inactive
Cc1cc(C)c(NC(=O)N(Cc2cc(-c3ccccc3)on2)C2CCCCCC2)c(C)c1	61 nM	> 1 mg/kg	Reduction [2]: 28%
Cc1cc(C)c(NC(=O)N(Cc2ccc(-n3cncn3)cc2)C2CCCCCC2)c(C)c1	26 nM	> 1 mg/kg	Reduction [2]: 19%
Cc1cc(C)c(NC(=O)N(Cc2cccc(-c3cc[nH]n3)c2)C2CCCCC2)c(C)c1	39 nM	0.12 mg/kg	
Cc1cc(C)c(NC(=O)N(Cc2cccc(-c3csc(C)n3)c2)C2CCCCCC2)c(C)c1	180 nM		
O=C(Nc1c(F)cc(F)cc1F)N(Cc1ccc(F)cc1)Cc1cccc(-c2cc[nH]n2)c1		< 0.32 mg/kg	Reduction (Rattus norvegicus [7]): 64%
CSc1cc(C)nc(SC)c1NC(=O)N(Cc1ccc(F)cc1)Cc1cccc(-c2cc[nH]n2)c1	250 nM	< 0.1 mg/kg	
Cc1cc(C)c(NC(=O)N(Cc2ccc(-c3cc[nH]n3)cc2)C2CCCCCC2)c(C)c1	52 nM	> 1 mg/kg	Reduction [2]: 17%

Compound	IC50 (O-acyltransferase)	ED50 [1]	other results
Cc1cc(C)c(NC(=O)N(Cc2cccc(-c3cnn(C)c3)c2)C2CCCCCC2)c(C)c1	44 nM	< 1 mg/kg	Reduction [4]: 74%
Cc1cc(C)c(NC(=O)N(Cc2cc(-c3ccccc3)cs2)C2CCCCCC2)c(C)c1	36 nM	< 1 mg/kg	Reduction [4]: 69%
CSc1cc(C)nc(SC)c1NC(=O)N(Cc1cccc(-c2cnn(C)c2)c1)C1CCCCCC1		> 0.1 mg/kg	Reduction (Rattus norvegicus [5]): 44%
Cc1cc(C)c(NC(=O)N(Cc2ccc(-c3ccccn3)cc2)C2CCCCCC2)c(C)c1	33 nM	> 1 mg/kg	Reduction [2]: 46%
CSc1cc(C)nc(SC)c1NC(=O)N(Cc1ccc(-c2cc[nH]n2)cc1)C1CCCCCC1	100 nM	< 0.32 mg/kg	Reduction (Rattus norvegicus [7]): 77%
Cc1cc(C)c(NC(=O)N(Cc2cccc(-c3cc[nH]n3)c2)C2CCCCCC2)c(C)c1	65 nM	0.097 mg/kg	IC50 (Mus musculus): 460 nM
Cc1cc(C)c(NC(=O)N(Cc2ccc(-c3ccccc3)s2)C2CCCCCC2)c(C)c1	46 nM	< 1 mg/kg	Reduction [4]: 60%
Cc1cc(C)c(NC(=O)N(Cc2ccc(-c3cccs3)cc2)C2CCCCCC2)c(C)c1	22 nM	0.28 mg/kg	
CSc1cc(C)nc(SC)c1NC(=O)N(Cc1ccccc1)Cc1cccc(-c2cc[nH]n2)c1	99 nM	0.046 mg/kg	
O=C(Nc1c(F)cc(F)cc1F)N(Cc1ccc(-c2ccsc2)cc1)C1CCCCCC1	23 nM	> 1 mg/kg	Reduction (Rattus norvegicus [3]): inactive
Cc1cc(C)c(NC(=O)N(Cc2ccc(-c3ccccc3)o2)C2CCCCCC2)c(C)c1	44 nM	< 1 mg/kg	Reduction [4]: 68%
Cc1cc(C)c(NC(=O)N(Cc2ccc(-c3cccnc3)cc2)C2CCCCCC2)c(C)c1	130 nM	0.58 mg/kg	
CSc1cc(C)nc(SC)c1NC(=O)N(Cc1ccccc1)Cc1ccc(-c2cc[nH]n2)cc1	55 nM	< 0.32 mg/kg	Reduction (Rattus norvegicus [7]): 58%
Cc1cc(C)c(NC(=O)N(Cc2ccc(-c3ccsc3)cc2)C2CCCCCC2)c(C)c1	19 nM	0.51 mg/kg	
Cc1cc(C)c(NC(=O)N(Cc2cc(-c3ccccc3)[nH]n2)C2CCCCCC2)c(C)c1	520 nM		
Cc1cc(C)c(NC(=O)N(Cc2ccccc2)Cc2cccc(-c3cc[nH]n3)c2)c(C)c1	21 nM	> 1 mg/kg	Reduction [2]: 36%
CSc1cc(C)nc(SC)c1NC(=O)N(Cc1ccccc1)Cc1cccc(-c2ccn(C)n2)c1	73 nM	< 1 mg/kg	Reduction [4]: 77%
Cc1cc(C)c(NC(=O)N(Cc2ccc(-n3nccn3)cc2)C2CCCCCC2)c(C)c1	130 nM	> 1 mg/kg	Reduction [2]: 11%
COc1ccc(CN(Cc2cccc(-c3cc[nH]n3)c2)C(=O)Nc2c(SC)cc(C)nc2SC)cc1	200 nM	< 0.1 mg/kg	
Cc1cc(C)c(NC(=O)N(Cc2cccc(-c3ccn(C)n3)c2)C2CCCCCC2)c(C)c1	42 nM	< 1 mg/kg	Reduction [4]: 78%
CSc1cc(C)nc(SC)c1NC(=O)N(Cc1ccccc1)Cc1ccc(-c2cnn(C)c2)cc1		> 0.1 mg/kg	Reduction (Rattus norvegicus [5]): 29%

Compound	IC50 (O-acyltransferase)	ED50 [1]	other results
Cc1cc(C)c(NC(=O)N(Cc2cccc(-c3nnn(C)n3)c2)C2CCCCCC2)c(C)c1	100 nM	< 1 mg/kg	Reduction [4]: 84%
O=C(Nc1c(F)cc(F)cc1F)N(Cc1ccc(-c2ccccn2)cc1)C1CCCCCC1	25 nM	> 1 mg/kg	Reduction [2]: 30%
CSc1cc(C)nc(SC)c1NC(=O)N(Cc1ccccc1)Cc1ccc(-c2ccnn2C)cc1	27 nM	< 0.32 mg/kg	Reduction (Rattus norvegicus [7]): 86%
Cc1cc(C)c(NC(=O)N(Cc2cccc(-c3nn[nH]n3)c2)C2CCCCCC2)c(C)c1	> 1000 nM		
CCCCCCCN(Cc1ccc(CC(C)(C)C)cc1)C(=O)Nc1ccc(F)cc1F		5 mg/kg	
CSc1cc(C)nc(SC)c1NC(=O)N(CCc1ccccc1)Cc1cccc(-c2cc[nH]n2)c1		> 0.1 mg/kg	ED50 (Rattus norvegicus [6]): inactive
Cc1cc(C)c(NC(=O)N(Cc2cccc(-c3nnnn3C)c2)C2CCCCCC2)c(C)c1		> 1 mg/kg	Reduction [2]: 26%
Cc1cc(C)c(NC(=O)N(Cc2cccc(-c3cn[nH]c3)c2)C2CCCCCC2)c(C)c1	38 nM	0.19 mg/kg	
O=C(Nc1c(F)cc(F)cc1F)N(Cc1ccccc1)Cc1cccc(-c2cc[nH]n2)c1	14 nM	0.096 mg/kg	
Cc1cc(C)c(NC(=O)N(Cc2ccc(-n3cccc3)cc2)C2CCCCCC2)c(C)c1	28 nM	< 1 mg/kg	Reduction [4]: 51%
CN(C)c1ccc(CN(Cc2cccc(-c3cc[nH]n3)c2)C(=O)Nc2c(F)cc(F)cc2F)cc1	12 nM	< 0.32 mg/kg	Reduction (Rattus norvegicus [7]): 68%
COc1cccc(CN(Cc2cccc(-c3cc[nH]n3)c2)C(=O)Nc2c(SC)cc(C)nc2SC)c1		> 0.1 mg/kg	Reduction (Rattus norvegicus [5]): 13%
CSc1cc(C)nc(SC)c1NC(=O)N(Cc1ccc(-c2cnn(C)c2)cc1)C1CCCCCC1		> 0.1 mg/kg	ED50 (Rattus norvegicus [6]): inactive
CSc1cc(C)nc(SC)c1NC(=O)N(Cc1ccc(N(C)C)cc1)Cc1cccc(-c2cc[nH]n2)c1	72 nM	< 0.1 mg/kg	
Cc1cc(C)c(NC(=O)N(Cc2ccc(-c3cnn(C)c3)cc2)C2CCCCCC2)c(C)c1	47 nM	0.31 mg/kg	
CC(C)c1cccc(C(C)C)c1OC(=O)NS(=O)(=O)Oc1c(C(C)C)cccc1C(C)C	4000 nM	0.61 mg/kg	IC50 (Mus musculus): 55000 nM
Cc1cc(C)c(NC(=O)N(Cc2ccc(-n3ccnc3)cc2)C2CCCCCC2)c(C)c1	47 nM	> 1 mg/kg	Reduction [2]: 26%
Cc1cc(C)c(NC(=O)N(Cc2ccc(-c3ccccc3)nc2)C2CCCCCC2)c(C)c1	260 nM		
Cc1cc(C)c(NC(=O)N(Cc2cccc(-n3cccc3)c2)C2CCCCCC2)c(C)c1	20 nM	0.17 mg/kg	
O=C(Nc1c(F)cc(F)cc1F)N(Cc1ccc(-c2cccs2)cc1)C1CCCCCC1	18 nM	> 1 mg/kg	Reduction [2]: 33%
CSc1cc(C)nc(SC)c1NC(=O)N(Cc1ccc(Oc2ccc(F)cc2)cc1)C1CCCCCC1	30 nM	0.034 mg/kg	
